Values after ≈ are worked out from the molar mass of the structure shown. Active and inactive are the calls of the source.

Test [1] concerns Cladosporium herbarum. The experiment in a line: Antimicrobial activity against Cladosporium herbarum DSM 63422 at 10 ug/disk after 24 hrs. In kind it is functional. To be noted: for zone of inhibition at 10 µg/disc: DSM 63422, 24 h, read-out: IZ. In short, it runs like this: (§1)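 Agar plate disk diffusion: disks impregnated with sample (5 or 10 µg per disk) placed on agar plates pre-inoculated with the test organism; solvent controls run against each organism. Plates incubated at 37 °C for 24 h, then clear inhibition zones around the disk measured in mm; sample scored active when zone exceeded 7 mm.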

Another test has as its system L5178Y. In words: Cytotoxicity against mouse L5178Y cells by MTT assay. In kind it is functional. The settings on record: read-out: ED50 (the source's name).
Test [2] concerns Bacillus subtilis. The experiment in a line: Antimicrobial activity against Bacillus subtilis DSM 2109 at 5 ug/disk after 24 hrs. The format is functional. To be noted: for zone of inhibition at 5 µg/disc: DSM 2109, 24 h, read-out: IZ. In outline:
as §1

Test [3] concerns Staphylococcus aureus. In words: Antimicrobial activity against Staphylococcus aureus ATCC 25923 at 10 ug/disk after 24 hrs. The settings on record: for zone of inhibition at 10 µg/disc: ATCC 25923, 24 h, read-out: IZ.
Test [4] concerns Candida albicans. In words: Antimicrobial activity against Candida albicans at 5 ug/disk after 24 hrs. In kind it is functional. In short, it runs like this: as §1
The subject of test [5] is Bacillus subtilis. In words: Antimicrobial activity against Bacillus subtilis DSM 2109 at 10 ug/disk after 24 hrs. In kind it is functional. The settings on record: DSM 2109, 24 h, read-out: IZ. In short, it runs like this:
as §1

Test [6] has as its system Escherichia coli. In words: Antimicrobial activity against Escherichia coli DSM 10290 at 5 ug/disk after 24 hrs. In kind it is functional. In short, it runs like this:
(§2)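 Agar plate disk diffusion: disks impregnated with test sample (5 or 10 µg per disk) placed on agar plates previously inoculated with the organism, with solvent controls. Plates incubated 24 h at 37 °C. Read-out is the diameter (mm) of the clear inhibition zone around the disk. A sample is scored active when the zone exceeds 7 mm.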

Test [7] deals with Candida albicans. In words: Antimicrobial activity against Candida albicans at 10 ug/disk after 24 hrs. In kind it is functional. To be noted: read-out: IZ. In short, it runs like this:
as §1

The next test relates to HeLa. The experiment in a line: Cytotoxicity against human HeLa cells by MTT assay. The format is functional, cell-based.
Test [8] concerns Staphylococcus aureus. The experiment in a line: Antimicrobial activity against Staphylococcus aureus ATCC 25923 at 5 ug/disk after 24 hrs. In kind it is functional. In outline:
as §2

The test system of test [9] is Cladosporium herbarum. The experiment in a line: Antimicrobial activity against Cladosporium herbarum DSM 63422 at 5 ug/disk after 24 hrs. The format is functional, organism-based. In outline: as §1
The next test deals with PC-12. The experiment in a line: Cytotoxicity against rat PC12 cells by MTT assay. In kind it is functional, cell-based.
The subject of test [10] is Escherichia coli. In words: Antimicrobial activity against Escherichia coli DSM 10290 at 10 ug/disk after 24 hrs. The format is functional. The settings on record: for zone of inhibition at 10 µg/disc: DSM 10290, 24 h, read-out: IZ. In short, it runs like this: as §1
Test [11] concerns Cladosporium herbarum. The experiment in a line: Antimicrobial activity against Cladosporium herbarum DSM 63422 by serial dilution assay. The format is functional.

With `COC1OC(=O)C=C1CC/C=C(\C)CC/C=C(\C)CCC1=C(C)CCCC1(C)C` (stereo not given), the zone of inhibition at 10 µg/disc in the test on Cladosporium herbarum [1] turned out to be 15 mm; in the test on Staphylococcus aureus [3], 10 mm; with Bacillus subtilis [5] it was 9 mm; in the test on Candida albicans [7], 9 mm. In the test on L5178Y, the EC50 stood at 0.7 µg/mL (≈ 1.75 µM). Besides, the zone of inhibition at 5 µg/disc was determined as 7 mm in the test with Bacillus subtilis [2] and 9 mm in the test on Candida albicans [4] (read-out: IZ). Besides, the outcome with Escherichia coli [6], with HeLa, in the test with Staphylococcus aureus [8], in the test with Cladosporium herbarum [9], in the test with PC-12 and in the test with Escherichia coli [10] was inactive.

For `CCOC1OC(=O)C=C1CC/C=C(\C)CC/C=C(\C)CCC1=C(C)CCCC1(C)C` (stereo not given), the outcome in the test on Cladosporium herbarum [1], in the test on Bacillus subtilis [2], in the test with Staphylococcus aureus [3], with Candida albicans [4], in the test with Escherichia coli [6] and in the test on HeLa was inactive. Further, the outcome in the test on Staphylococcus aureus [8], in the test with Cladosporium herbarum [9] and with PC-12 was inactive. In the test on L5178Y, the EC50 is over 100 µg/mL. Besides, the zone of inhibition at 10 µg/disc with Bacillus subtilis [5] is 7 mm; in the test with Candida albicans [7] it was 9 mm; in the test with Escherichia coli [10] it was 12 mm.

On to `CC1=C(CC/C(C)=C/CC/C(C)=C/CCC2=CC(=O)OC2O)C(C)(C)CCC1=O` (stereo not given) [ACANTHOLIDE B], for which the zone of inhibition at 10 µg/disc in the test on Cladosporium herbarum [1] worked out at 10 mm; in the test with Staphylococcus aureus [3], 10 mm; in the test with Bacillus subtilis [5], 12 mm; with Candida albicans [7], 10 mm; with Escherichia coli [10], 9 mm. Moreover, the EC50 with L5178Y is over 10 µg/mL. Besides, the result with Bacillus subtilis [2], in the test on Candida albicans [4], with Escherichia coli [6], in the test with HeLa, in the test with Staphylococcus aureus [8] and in the test with Cladosporium herbarum [9] was inactive. The result in the test with PC-12 was inactive.

Regarding `CC(=O)[C@]1(CC/C(C)=C/CC/C(C)=C/CCC2=CC(=O)OC2O)[C@@H](O)CCC1(C)C` (stereo not given in full) [ACANTHOLIDE D], the EC50 in the test with L5178Y was over 10 µg/mL. The outcome in the test on HeLa and with PC-12 was inactive.

For `CC(=O)[C@]1(CC/C(C)=C/CC/C(C)=C/CCC2=CC(=O)OC2O)[C@H](O)CCC1(C)C` (stereo not given in full) [ACANTHOLIDE E], the EC50 in the test with L5178Y amounted to 7 µg/mL (≈ 16.7 µM). Besides, the outcome in the test on HeLa and in the test on PC-12 was inactive.

As to `CC1=C(CC/C(C)=C/CC/C(C)=C/CCC2=CC(=O)OC2O)C(C)(C)CCC1` (stereo not given) [LUFFARIELLOLIDE], the zone of inhibition at 10 µg/disc is 20 mm with Cladosporium herbarum [1]; 11 mm in the test with Staphylococcus aureus [3]; 12 mm in the test with Bacillus subtilis [5]; 10 mm in the test with Candida albicans [7]; 10 mm in the test on Escherichia coli [10]. Further, the EC50 with L5178Y turned out to be 3.3 µg/mL (≈ 8.54 µM). The zone of inhibition at 5 µg/disc in the test on Bacillus subtilis [2] was determined as 7 mm; in the test with Escherichia coli [6] (DSM 10290, 24 h, read-out: IZ), 7 mm; in the test with Staphylococcus aureus [8] (ATCC 25923, 24 h, read-out: IZ), 7 mm. Further, the outcome in the test with Candida albicans [4], with HeLa, with Cladosporium herbarum [9] and with PC-12 was inactive. This molecule registered a minimal inhibitory concentration (MIC) against Cladosporium herbarum [11] of 10.4 µg/mL (≈ 26.9 µM).

On to NYSTATIN, for which, in the test on Cladosporium herbarum [11], the lowest concentration to inhibit growth (MIC) was 1.06 µg/mL.

The values above are taken from ChEMBL document CHEMBL1148940, “New luffariellolide derivatives from the Indonesian sponge Acanthodendrilla sp” (2004).
